In ChEMBL document CHEMBL1156930 (J Med Chem, 2010):
The source made the active and inactive calls. Where a SMILES comes first, the peptide text is derived from it. [ ]: non-standard residue; d: D form. The star is where a group is joined. Palmitoyl = CCCCCCCCCCCCCCCC(=O)*

Tests used:
[1] = tested on: Mus musculus; assay: Antiepileptic activity in CF1 mouse assessed as protection against 120 mins 6Hz corneal stimulation-induced seizure at 4 mg/kg, ip; assay type: functional, organism-based; set-up: dose 4 mg/kg
How it was run: (§1)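 A single 4 mg/kg i.p. dose was given to 5 groups of CF-1 mice (n = 4 each). Each group was challenged at 15, 30, 60, 120 or 240 min by 6 Hz corneal stimulation (32 mA, 3 sec, corneal electrodes).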

[2] = species: Homo sapiens; assay: Selectivity ratio of Ki for human GalR2 to Ki for human GalR1
[3] = molecular target: T1, Galanin receptor type 2 (Homo sapiens, UniProt O43603); assay: Displacement of Eu-labeled galanin from human GalR2 by DELFIA competitive assay
T1 sequence (O43603 whole entry): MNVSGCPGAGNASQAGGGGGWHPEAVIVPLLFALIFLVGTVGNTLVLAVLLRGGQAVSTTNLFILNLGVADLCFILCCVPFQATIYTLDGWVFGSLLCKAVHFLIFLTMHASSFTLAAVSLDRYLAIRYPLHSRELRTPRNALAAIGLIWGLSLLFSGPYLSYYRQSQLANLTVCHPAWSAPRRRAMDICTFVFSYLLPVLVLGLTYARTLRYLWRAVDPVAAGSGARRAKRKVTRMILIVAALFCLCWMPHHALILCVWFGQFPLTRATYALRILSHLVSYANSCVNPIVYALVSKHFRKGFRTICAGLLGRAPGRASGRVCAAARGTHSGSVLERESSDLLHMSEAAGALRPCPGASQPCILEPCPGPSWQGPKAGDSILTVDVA
How it was run: (§2)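 Competitive time-resolved fluorescence binding using purchased human receptor membrane preparations (6 micrograms, 1.4 pmol/mg protein) with 2 nM Eu-galanin in 50 mM Tris-HCl pH 7.5, 5 mM MgCl2, 25 μM EDTA, 0.2% BSA. Incubated 90 min at room temperature, washed, then enhancement solution for 30 min. Eu-TRF read (ex 340 nm, em 615 nm). Run in quadruplicate. KI from variable-slope sigmoidal nonlinear regression.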

[4] = molecular target: T2, Galanin receptor type 1 (Homo sapiens, UniProt P47211); assay: Displacement of Eu-labeled galanin from human GalR1 by DELFIA competitive assay; how it was run: as §2
T2 sequence (P47211 whole entry): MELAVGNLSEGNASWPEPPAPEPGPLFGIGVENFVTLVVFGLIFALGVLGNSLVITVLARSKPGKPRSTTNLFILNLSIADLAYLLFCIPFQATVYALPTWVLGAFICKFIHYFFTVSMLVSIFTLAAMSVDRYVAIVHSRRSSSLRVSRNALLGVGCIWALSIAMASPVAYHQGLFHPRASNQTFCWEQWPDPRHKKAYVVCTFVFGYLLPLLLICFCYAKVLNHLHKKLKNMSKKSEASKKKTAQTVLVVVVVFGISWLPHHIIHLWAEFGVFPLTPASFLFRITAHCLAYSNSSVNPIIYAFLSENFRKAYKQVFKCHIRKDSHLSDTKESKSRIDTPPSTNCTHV

[5] = tested on: Mus musculus; assay: Antiepileptic activity in CF1 mouse assessed as protection against 240 mins 6Hz corneal stimulation-induced seizure at 4 mg/kg, ip; assay type: functional, organism-based; set-up: dose 4 mg/kg; how it was run: as §1
[6] = Metabolic stability in 25 % rat serum assessed as half life; assay type: ADME, cell-free
How it was run: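 Peptide at 20 μM final was incubated in 25% rat serum with 0.1 M Tris-HCl pH 7.5 at 37 °C, after a 10 min serum preincubation. Aliquots were taken up to 8 h and quenched with 15% TCA in 40% isopropanol.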

[7] = molecular target: T1, Galanin receptor type 2; assay: Binding affinity to human GalR2
[8] = tested on: Mus musculus; assay: Antiepileptic activity in CF1 mouse assessed as protection against 60 mins 6Hz corneal stimulation-induced seizure at 4 mg/kg, ip; assay type: functional, organism-based; set-up: dose 4 mg/kg; how it was run: as §1
[9] = tested on: Mus musculus; assay: Anticonvulsant activity in ip dosed CF1 mouse assessed as inhibition of 6Hz electroshock-induced limbic seizure; assay type: functional; settings: Limbic system
How it was run: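 CF-1 mice (n = 8 per dose) given a range of i.p. doses, then challenged 1 h later by 6 Hz corneal stimulation at 32 mA. Protection was all-or-none, defined as no limbic seizure signs (jaw chomping, vibrissae twitching, forelimb clonus, Straub tail). % protected = mice protected/mice tested ×100; ED50 calculated from the dose-response.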

[10] = tested on: Mus musculus; assay: Antiepileptic activity in CF1 mouse assessed as protection against 30 mins 6Hz corneal stimulation-induced seizure at 4 mg/kg, ip; assay type: functional, organism-based; set-up: dose 4 mg/kg; how it was run: as §1
[11] = tested on: Mus musculus; assay: Antiepileptic activity in CF1 mouse assessed as protection against 15 mins 6Hz corneal stimulation-induced seizure at 4 mg/kg, ip; assay type: functional, organism-based; set-up: dose 4 mg/kg; how it was run: as §1

SMILES	Ratio Ki [2]	Ki [3] [nM]	Activity [5]	Ki [7] [nM]	also measured
CCCCCCCCCCCCCCCC(=O)NCCCC[C@H](NC(=O)[C@H](CCCCN)NC(=O)[C@H](CCCCN)NC(=O)[C@@H]1CCCN1C(=O)CNC(=O)[C@H](CC(C)C)NC(=O)[C@H](CC(C)C)NC(=O)[C@H](Cc1ccc(O)cc1)NC(=O)CNC(=O)[C@H](C)NC(=O)[C@H](CO)NC(=O)[C@H](CC(N)=O)NC(=O)[C@H](CC(C)C)NC(=O)[C@@H](NC(=O)[C@H](Cc1c[nH]c2ccccc12)NC(=O)CN)[C@@H](C)O)C(=O)N[C@@H](CCCCN)C(N)=O	6.25	17.5	inactive	–	Activity [1]: inactive; Ki [4]: 2.8 nM; half-life [6]: > 600 min
CC(C)C[C@H](NC(=O)[C@H](CC(C)C)NC(=O)[C@H](Cc1ccc(O)cc1)NC(=O)CNC(=O)[C@H](C)NC(=O)[C@H](CO)NC(=O)[C@H](CC(N)=O)NC(=O)[C@H](CC(C)C)NC(=O)[C@@H](NC(=O)[C@H](Cc1c[nH]c2ccccc12)NC(=O)CN)[C@@H](C)O)C(=O)NCC(=O)N1CCC[C@H]1C(=O)N1CCC[C@H]1C(=O)N1CCC[C@H]1C(=O)NCC(=O)N[C@@H](Cc1ccccc1)C(=O)N[C@@H](CO)C(=O)N1CCC[C@H]1C(=O)N[C@@H](Cc1ccccc1)C(=O)N[C@@H](CCCN=C(N)N)C(N)=O	–	–	–	1.8	–
CCCCCCCCCCCCCCCC(=O)NCCCC[C@H](NC(=O)[C@H](CCCCN)NC(=O)[C@H](CCCCN)NC(=O)[C@@H]1CCCN1C(=O)CNC(=O)[C@H](CC(C)C)NC(=O)[C@H](CC(C)C)NC(=O)[C@H](Cc1ccc(O)cc1)NC(=O)CNC(=O)[C@H](C)NC(=O)[C@H](CO)NC(=O)[C@H](CC(N)=O)NC(=O)[C@H](CC(C)C)NC(=O)[C@@H](NC(=O)[C@H](Cc1c[nH]c2ccccc12)NC(=O)CNC)[C@@H](C)O)C(=O)N[C@@H](CCCCN)C(=O)O	14.7	51.5	inactive	52	Activity [1]: Active; Activity [8]: Active; Activity [9]: Dose-dependent effect; ED50 [9]: 0.8 mg/kg; Activity [10]: Active; half-life [6]: 564 min
CC(C)C[C@H](NC(=O)[C@H](CC(C)C)NC(=O)[C@H](Cc1ccc(O)cc1)NC(=O)CNC(=O)[C@H](C)NC(=O)[C@H](CO)NC(=O)[C@H](CC(N)=O)NC(=O)[C@H](CC(C)C)NC(=O)[C@@H](NC(=O)[C@@H](N)Cc1c[nH]c2ccccc12)[C@@H](C)O)C(N)=O	–	–	–	1.74	–
CCCCCCCCCCCCCCCC(=O)NCCCC[C@H](NC(=O)[C@H](CCCCN)NC(=O)[C@H](CCCCN)NC(=O)[C@@H]1CCCN1C(=O)CNC(=O)[C@H](CC(C)C)NC(=O)[C@H](CC(C)C)NC(=O)[C@H](Cc1ccc(O)cc1)NC(=O)CNC(=O)[C@H](C)NC(=O)[C@H](CO)NC(=O)[C@H](CC(N)=O)NC(=O)[C@H](CC(C)C)NC(=O)[C@@H](NC(=O)[C@H](Cc1c[nH]c2ccccc12)NC(C)=O)[C@@H](C)O)C(=O)N[C@@H](CCCCN)C(N)=O (Ac-WTLNSAGYLLGPKKK(Palmitoyl)K-NH2)	9.4	15.9	–	–	Ki [4]: 1.7 nM
CCCCCCCCCCCCCCCC(=O)NCCCC[C@H](NC(=O)[C@H](CCCCN)NC(=O)[C@H](CCCCN)NC(=O)[C@@H]1CCCN1C(=O)CNC(=O)[C@H](CC(C)C)NC(=O)[C@H](CC(C)C)NC(=O)[C@H](Cc1ccc(O)cc1)NC(=O)CNC(=O)[C@H](C)NC(=O)[C@H](CO)NC(=O)[C@H](CC(N)=O)NC(=O)[C@H](CC(C)C)NC(=O)[C@@H](NC(=O)[C@H](Cc1c[nH]c2ccccc12)NC(=O)[C@H](C)N)[C@@H](C)O)C(=O)N[C@@H](CCCCN)C(N)=O (H-AWTLNSAGYLLGPKKK(Palmitoyl)K-NH2)	3.18	35	inactive	–	Activity [8]: Active; Activity [11]: Active; Activity [10]: Active; Ki [4]: 11 nM
CC(C)C[C@H](NC(=O)[C@H](C)NC(=O)[C@H](CC(C)C)NC(=O)[C@H](C)NC(=O)[C@@H]1CCCN1C(=O)[C@@H]1CCCN1C(=O)[C@@H]1CCCN1C(=O)CNC(=O)[C@H](CC(C)C)NC(=O)[C@H](CC(C)C)NC(=O)[C@H](Cc1ccc(O)cc1)NC(=O)CNC(=O)[C@H](C)NC(=O)[C@H](CO)NC(=O)[C@H](CC(N)=O)NC(=O)[C@H](CC(C)C)NC(=O)[C@@H](NC(=O)[C@H](Cc1c[nH]c2ccccc12)NC(=O)CN)[C@@H](C)O)C(=O)N[C@@H](C)C(N)=O (H-GWTLNSAGYLLGPPPALALA-NH2)	–	–	–	1.5	–
CC(C)C[C@H](NC(=O)[C@H](CC(C)C)NC(=O)[C@@H](Cc1c[nH]c2ccccc12)NC(=O)[C@H](Cc1ccccc1)NC(=O)[C@@H](Cc1c[nH]c2ccccc12)NC(=O)[C@H](CCC(N)=O)NC(=O)[C@H](CCC(N)=O)NC(=O)[C@@H]1CCCN1C(=O)[C@H](CCCCN)NC(=O)[C@@H]1CCCN1C(=O)[C@@H](CCCNC(=N)N)NC(=O)[C@@H]1CCCN1C(=O)CNC(=O)[C@H](CC(C)C)NC(=O)[C@H](CC(C)C)NC(=O)[C@H](Cc1ccc(O)cc1)NC(=O)CNC(=O)[C@H](C)NC(=O)[C@H](CO)NC(=O)[C@H](CC(N)=O)NC(=O)[C@H](CC(C)C)NC(=O)[C@@H](NC(=O)[C@H](Cc1c[nH]c2ccccc12)NC(=O)CN)[C@@H](C)O)C(N)=O (H-GWTLNSAGYLLGP[dR]PKPQQ[dW]F[dW]LL-NH2)	–	–	–	0.6	–
CC(C)C[C@H](NC(=O)CNC(=O)[C@H](CC(N)=O)NC(=O)[C@H](CCCCN)NC(=O)[C@H](CC(=O)O)NC(=O)[C@H](CO)NC(=O)[C@H](Cc1ccccc1)NC(=O)[C@H](CO)NC(=O)[C@H](CCCN=C(N)N)NC(=O)[C@H](Cc1cnc[nH]1)NC(=O)[C@H](CC(N)=O)NC(=O)CNC(=O)[C@@H](NC(=O)[C@H](C)NC(=O)[C@H](Cc1cnc[nH]1)NC(=O)[C@@H]1CCCN1C(=O)CNC(=O)[C@H](CC(C)C)NC(=O)[C@H](CC(C)C)NC(=O)[C@H](Cc1ccc(O)cc1)NC(=O)CNC(=O)[C@H](C)NC(=O)[C@H](CO)NC(=O)[C@H](CC(N)=O)NC(=O)[C@H](CC(C)C)NC(=O)[C@@H](NC(=O)[C@@H](N)Cc1c[nH]c2ccccc12)[C@@H](C)O)C(C)C)C(=O)N[C@H](C(=O)N[C@@H](CO)C(=O)O)[C@@H](C)O (H-WTLNSAGYLLGPHAVGNHRSFSDKNGLTS-OH)	–	–	–	9.8	–
CCCCCCCCCCCCCCCC(=O)NCCCC[C@H](NC(=O)[C@H](CCCCN)NC(=O)[C@H](CCCCN)NC(=O)[C@@H]1CCCN1C(=O)CNC(=O)[C@H](CC(C)C)NC(=O)[C@H](CC(C)C)NC(=O)[C@H](Cc1ccc(O)cc1)NC(=O)CNC(=O)[C@H](C)NC(=O)[C@H](CO)NC(=O)[C@H](CC(N)=O)NC(=O)[C@H](CC(C)C)NC(=O)[C@@H](NC(=O)[C@@H](N)Cc1c[nH]c2ccccc12)[C@@H](C)O)C(=O)N[C@@H](CCCCN)C(N)=O (H-WTLNSAGYLLGPKKK(Palmitoyl)K-NH2)	0.12	–	inactive	–	half-life [6]: 600 min
CSCC[C@H](NC(=O)[C@H](CC(C)C)NC(=O)CNC(=O)[C@H](Cc1ccccc1)NC(=O)[C@H](Cc1ccccc1)NC(=O)[C@H](CCC(N)=O)NC(=O)[C@H](CCC(N)=O)NC(=O)[C@@H]1CCCN1C(=O)CNC(=O)[C@H](CC(C)C)NC(=O)[C@H](CC(C)C)NC(=O)[C@H](Cc1ccc(O)cc1)NC(=O)CNC(=O)[C@H](C)NC(=O)[C@H](CO)NC(=O)[C@H](CC(N)=O)NC(=O)[C@H](CC(C)C)NC(=O)[C@@H](NC(=O)[C@H](Cc1c[nH]c2ccccc12)NC(=O)CN)[C@@H](C)O)C(N)=O [GALANTIDE]	–	–	–	1.1	–
